This is a sample that favours compounds with a hit; in the whole collection about 1.4% have one here.
CTSL1 counter – cathepsin L1 inhibition, PFM18AAP counter-screen. 0.49% of 300,000 active. inhibition, % at 5.96 µM. recombinant F. hepatica cathepsin L1, Z-Leu-Arg-MCA fluorescence;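 active means inhibition above the mean of all tested compounds plus 3 SD, set per screening campaign, cut at about 17% in these data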;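 further: 0% = plate median of test compound wells and 100% = 1 µM Z-Phe-Ala-diazomethylketone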
TDP2 absorb – blocks human TDP2 phosphodiesterase activity. recombinant TDP2, T5PNP hydrolysis, p-nitrophenol absorbance 415 nm. inhibition, % at 12.8 µM. 0.34% of 370,000 active;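 active means inhibition above the mean of all tested compounds plus 3 SD, set per campaign, cut at about 25% in these data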;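 further: 0% = DMSO with enzyme and 100% = buffer with substrate but no TDP2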
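System – recombinant human TDP2 · Amount – 120 nM TDP2 per well · Buffer or medium – Mg2+-containing Tris-HCl buffer, pH 7.5 · Reagent – T5PNP substrate, 5 mM · Dosing – 12.8 µM single point, 1% DMSO · Incubation – 2 h at 37 °C · Measured by – epi absorbance · Read-out basis – percent inhibition · Benchmarks – high control without enzyme, low control DMSO plus TDP2 · Repeats – singlicate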
GSTO1 inh – GSTO1 inhibition, counter-screen for RBBP9 inhibitors; recombinant GSTO1, activity-based probe fluorescence polarization; inhibition, % at 5.96 µM; 1.1% of 300,000 active; AID 1974;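 active means inhibition above the campaign mean inhibition plus 3 SD, cut at about 35% in these data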;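 further: 0% = GSTO1-1 with DMSO and 100% = wells lacking GSTO1-1 enzyme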
PAD4 inh – inhibitors of human PAD4 | Q9UM07 | recombinant PAD4, RCA probe fluorescence polarization | inhibition, % at 6.36 µM | 0.41% of 330,000 active;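 active means percent inhibition above a cutoff equal to the mean of all tested compounds plus 3 SD, cut at about 15% in these data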;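 further: 0% = PAD4 with RCA probe and DMSO and 100% = probe without PAD4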
Target sequence (Q9UM07 whole entry, looked up): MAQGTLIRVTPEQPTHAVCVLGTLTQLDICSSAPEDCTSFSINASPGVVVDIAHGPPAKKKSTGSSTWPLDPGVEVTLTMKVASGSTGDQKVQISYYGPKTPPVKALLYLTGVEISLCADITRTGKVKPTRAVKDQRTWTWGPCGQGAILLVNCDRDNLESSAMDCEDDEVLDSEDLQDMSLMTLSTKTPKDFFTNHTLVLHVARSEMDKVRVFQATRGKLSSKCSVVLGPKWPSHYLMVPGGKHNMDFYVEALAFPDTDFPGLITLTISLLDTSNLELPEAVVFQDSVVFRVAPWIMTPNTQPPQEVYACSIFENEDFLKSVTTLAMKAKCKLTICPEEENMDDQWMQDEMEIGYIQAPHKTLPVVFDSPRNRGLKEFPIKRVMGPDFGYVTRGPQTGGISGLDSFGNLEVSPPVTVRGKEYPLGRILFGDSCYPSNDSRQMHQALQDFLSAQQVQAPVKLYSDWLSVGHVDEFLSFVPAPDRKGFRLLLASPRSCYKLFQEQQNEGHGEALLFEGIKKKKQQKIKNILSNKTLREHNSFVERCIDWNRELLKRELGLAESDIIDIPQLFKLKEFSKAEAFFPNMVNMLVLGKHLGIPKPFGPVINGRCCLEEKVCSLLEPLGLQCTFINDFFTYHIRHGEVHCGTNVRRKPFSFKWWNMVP
Active calls of the source: *; · = no result given.

SMILES | CTSL1 counter | TDP2 absorb | GSTO1 inh | PAD4 inh
CCc1ccc(NC2CC(=O)N(CCc3ccc(OC)c(OC)c3)C2=O)cc1 (stereo unspecified) | 2 | 7 | 7 | -3
Cc1ccccc1NC(=O)OC1CCC12CCCCC2 (stereo unspecified) | · | 1 | · | ·
COc1ccc2nc(N3CCC(O)CC3)c(C#N)cc2c1 | 15 | 6 | 36* | -14
CC(=O)N1CCc2cc(S(=O)(=O)CCC(=O)NCc3ccc4c(c3)OCO4)ccc21 | 18* | 4 | 3 | 5
CCCN1C=CC(=C/C=C(\C#N)C(=O)OCC)C=C1 | 15 | · | 7 | -1
Cn1ccc2c(N3c4ccccc4CCc4ccccc43)cc3c(c21)C1CCC3C1 (stereo unspecified) | · | 0 | · | ·
CC(=O)Nc1ccc(S(=O)(=O)N2CCN(c3ccc(C)c(Cl)c3)CC2)cc1 | 20* | 0 | 4 | 1
CC1=C(SCc2ccccc2)C(=O)c2ccccc2C1=O | · | 51* | · | ·
CC(=O)O[C@H]1C(=O)[C@@]2(C)[C@H]([C@H](OC(=O)c3ccccc3)[C@]3(O)C[C@H](OC(=O)[C@H](O)[C@@H](NC(=O)c4ccccc4)c4ccccc4)C(C)=C1C3(C)C)[C@]1(OC(C)=O)CO[C@@H]1C[C@@H]2O | 19* | -13 | -1 | -1
CCN1CCN(c2sc(S(=O)(=O)CC)nc2S(=O)(=O)c2ccc(C)cc2)CC1 | · | -2 | · | ·
N#CCC[C@H]1CC[C@]2(CCCN(Cc3cccc4ccccc34)C2)O1 | · | 5 | · | ·
O=C(Cc1ccc(Cl)cc1)Nc1cccc(S(=O)(=O)N2CCCCC2)c1 | · | -11 | · | -1
CCC(=O)N1CCc2cc(Br)c(S(=O)(=O)N3CCCC(C(=O)NC(C)(C)C)C3)cc21 (stereo unspecified) | · | -11 | · | ·
O=C(CSc1nncc(=O)[nH]1)Nc1cccc([N+](=O)[O-])c1 | 13 | 17 | 35* | 3
CC(C)CCOC(=O)/C(=C/c1ccco1)NC(=O)/C=C/c1ccccc1 | 22* | -10 | -4 | -2
CCN(CC)C(=O)c1sc(NC(=O)Cc2cccs2)c(C#N)c1C | -2 | -4 | 3 | -1
COc1cccc(C(=O)Nc2nc(-c3ccc(S(=O)(=O)N4CCOCC4)cc3)cs2)c1 | -2 | 0 | -10 | -1
Cc1nonc1NC(=O)CSc1nc2ccccc2[nH]1 | 17* | -3 | 5 | -6
C(=N/N1CCN(c2ccccc2)CC1)/c1ccco1 | · | 1 | · | ·
CCn1c(COc2ccc(Cl)cc2)nnc1SCC(=O)Nc1ccc(Oc2ccccc2)cc1 | · | -4 | · | ·
CN(C)[C@@H]1CCN(c2cccc3c2S(=O)(=O)N2CC[C@@H](C2)O3)C1 | · | 10 | · | ·
O=C(OCn1ncc(Br)c(Br)c1=O)c1ccc(F)cc1 | -10 | · | 36* | 26*
CC(C)(CC(=O)O)CC(=O)NCc1c(Cl)cccc1Sc1ccc(Cl)cc1 | -2 | 1 | 37* | -5
COc1ccc(C#CCN(Cc2ccc(OC)cc2OC)C(N)=NC(=O)CCc2ccccc2)cc1 | · | -5 | · | ·
O=C(O)c1c2c(nc3ccc(S(=O)(=O)N4CCC(C(=O)NCc5ccc(Cl)cc5)CC4)cc13)CCCC2 | 20* | 7 | 2 | -2
SMILES | CTSL1 counter | TDP2 absorb | GSTO1 inh | PAD4 inh
COCc1cc(C)nc(SCC(=O)Nc2ccc3[nH]c(=O)[nH]c3c2)c1C#N | -2 | 15 | -5 | -4
Oc1ccccc1/C=N/Nc1nn[nH]n1 | 1 | -12 | 25 | 1
CCc1ccccc1NC(=O)CSc1nnc([C@H](CCSC)NC(=O)OC(C)(C)C)o1 | 54* | -10 | 5 | 1
Cc1ccc(S(=O)c2ccc([N+](=O)[O-])c3nonc23)cc1 (stereo unspecified) | · | 6 | · | ·
Cc1ccc(S(=O)(=O)Nc2c(Cl)c(Cl)c(O)c3ccccc23)cc1 | 1 | · | 77* | -17
NC(=S)N=Nc1c(O)[nH]c2c(Br)cc(Br)cc12 | 3 | -6 | 39* | 1
C=CCN(C(=O)[C@@H](CCCC)[C@@H](O)c1ccc(C(C)=O)cc1)c1ccccc1 | · | -4 | · | ·
COc1ccc(N/N=C(/N=Nc2nc(C)cc(=O)[nH]2)c2ccccc2)cc1 | 1 | 2 | 17 | -2
COC(=O)[C@]12C[C@H](CC(=O)NCc3ccc(C)o3)C(=O)N(CCc3ccc(OC)c(OC)c3)C1=C[C@H](COCc1ccccc1)O[C@@H]2C | · | -15 | · | ·
CC(=O)Oc1cc(O)c2c(=O)c(OC(C)=O)c(-c3ccc(OC(C)=O)c(OC(C)=O)c3)oc2c1 | -15 | · | 60* | -9
CCN(CC)S(=O)(=O)c1cccc(NC(=O)COC(=O)CNC(=O)c2cccc(F)c2)c1 | 18* | -7 | 24 | 4
CC(=O)Nc1ccc(N(C(=O)Cn2nnc3ccccc32)C(C(=O)NC2CCCC2)c2ccc(O)c(O)c2)cc1 (stereo unspecified) | -1 | -6 | 43* | -2
COc1ccc2c(c1)C(=O)c1ccccc1CO2 | 1 | 3 | 2 | -1
COC(=O)c1c(NC(=O)C(=O)NCCCN2CCOCC2)sc2c1CCC2 | 23* | -3 | 6 | -3
CSc1nnc2c(n1)[nH]c1c(C)cccc12 | -3 | 5 | -6 | -3
N#Cc1c(N2CCOCC2)nc(-c2ccco2)c2c1CCCC2 | 42* | 8 | 1 | 1
COC(=O)CN(C#N)c1nc(SC)nc(N(C)C)n1 | 29* | 5 | 7 | 4
CC1(C(=O)NCc2cccc(C(F)(F)F)c2)CCN1C1Cc2ccccc2C1 (stereo unspecified) | · | 1 | · | ·
O=c1c2cc3cc(Cl)ccc3nc2ncn1N1CCCCC1 | · | -14 | · | ·
CN1C(c2ccccc2)CC(C)(O)CC1c1ccccc1 (stereo unspecified) | · | -2 | · | ·
CCOC(=O)C(C(=O)NCC1CCCO1)C1CCCCC1 (stereo unspecified) | 17* | -13 | 8 | -8
Cn1nnnc1Sc1ncnc2scc(-c3ccc(-c4ccccc4)cc3)c12 | · | 7 | · | 0
CC(=O)Nc1ccc(NS(=O)(=O)c2cccc3nonc23)cc1 | 17* | -7 | 6 | -5
COc1ccc(-c2n[nH]c3c2CN(C(=O)c2ccc(OC)c(OC)c2)CC3)cc1 | 34* | 15 | -14 | -2
Cc1cc(C)c2sc(N(CCN(C)C)C(=O)c3cc(Cl)sc3Cl)nc2c1 | 17* | 7 | 2 | 2
SMILES | CTSL1 counter | TDP2 absorb | GSTO1 inh | PAD4 inh
CC(NC(=O)C(=O)N1CCOCC1)C(c1cccs1)N1CCN(c2ccc(F)cc2)CC1 (stereo unspecified) | 26* | -5 | 0 | 0
COC(=O)[C@]12C[C@H](CC(=O)NCCc3ccccc3OC)C(=O)N(Cc3ccco3)C1=C[C@H](COCc1ccccc1)O[C@@H]2C | · | 0 | · | ·
C/C(CC(=O)Nc1ccc(Cl)c(C(F)(F)F)c1)=N\NC(N)=S | 40* | 9 | -3 | -5
O=C(NCc1ccccc1)C(CCc1ccccc1)n1c(=O)c(-c2ccccc2)nc2ccccc21 (stereo unspecified) | · | 6 | · | ·
Cc1ccc2c(c1C)NC(C(=O)O)C1CC=CC21 (stereo unspecified) | -4 | · | 51* | 2
CCc1ccc(N=CC2=C(O)CC(c3ccco3)CC2=O)cc1 (stereo unspecified) | 17* | 1 | -4 | 3
CCCCCN1CCCCC(NC(=O)C(C)(C)C)C1=O (stereo unspecified) | · | -15 | · | ·
CCCCN1CCN(C(=O)C2CCCN(C(=O)c3ccc4c(c3)NC(=O)CS4)C2)CC1 (stereo unspecified) | · | -3 | · | ·
C=CCN1C(=O)[C@H](CC(=O)NCCCC)[C@@]2(C(=O)OCC)CCCC=C12 | · | 9 | · | ·
Cc1c(NS(=O)(=O)c2cc(C(=O)NCCN(C)C)ccc2Cl)c(=O)n(-c2ccccc2)n1C | -7 | -14 | 37* | 3
CC1CCC(NC(=O)C2(C)CCC(=O)N2Cc2cccnc2)CC1 (stereo unspecified) | -1 | 0 | 4 | -2

High-throughput results deposited in PubChem BioAssay by The Scripps Research Institute Molecular Screening Center.
